Tested on: HEK-293T
Assay: Multiplex assay against HEK293T;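 on Population Tubulin-Different-Phenotype (%): share of the cells with healthy nuclei that show this phenotype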
Format: toxicity, cell-based
Conditions: human
Outline: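 Cells stained live at seeding with Hoechst33342, BioTracker Green Microtubule Cytoskeleton Dye, MitoTracker Red and Annexin V Alexa Fluor 680 were imaged on a CQ1 microscope at 37°C and 5% CO2 after compound addition. Their classification by CellPathfinder machine-learning gating ran from Hoechst high-intensity objects versus normal cells, to healthy, pyknosed or fragmented nuclei among normal cells, to mitotic or apoptotic among pyknosed cells. Tubulin, mitochondrial-mass and membrane-permeability phenotypes are per cents of healthy-nucleus cells.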

[1] = 12 h, 1 µM, compound concentration 1 uM, replicate 1
[2] = 12 h, 1 µM, compound concentration 1 uM, replicate 2
[3] = 12 h, 10 µM, compound concentration 10 uM, replicate 1
[4] = 12 h, 10 µM, compound concentration 10 uM, replicate 2
[5] = 24 h, 1 µM, compound concentration 1 uM, replicate 1
[6] = 24 h, 1 µM, compound concentration 1 uM, replicate 2
[7] = 24 h, 10 µM, compound concentration 10 uM, replicate 1
[8] = 24 h, 10 µM, compound concentration 10 uM, replicate 2

Cc1nc(-c2cn3c(n2)-c2ccc(-c4cnn(C(C)(C)C(N)=O)c4)cc2OCC3)n(C(C)C)n1 [TASELISIB]
Population Apoptotic (%) [1]: 21%
Population Fragmented Nuclei (%) [1]: 14%
Population Healthy Nuclei (%) [1]: 44%
Population Hoechst High Intensity Objects (%) [1]: 22%
Population Membrane Permeable-Phenotype (%) [1]: 4%
Population Mitochondria Different-Phenotype (%) [1]: 12%
Population Mitotic Cells (%) [1]: 78%
Population Normal (%) [1]: 77%
Population Pyknosed Nuclei (%) [1]: 41%
Population Tubulin-Different-Phenotype (%) [1]: 9%
Total Cell Count [1]: 548
Population Apoptotic (%) [2]: 17%
Population Fragmented Nuclei (%) [2]: 2%
Population Healthy Nuclei (%) [2]: 80%
Population Hoechst High Intensity Objects (%) [2]: 7%
Population Membrane Permeable-Phenotype (%) [2]: 0%
Population Mitochondria Different-Phenotype (%) [2]: 28%
Population Mitotic Cells (%) [2]: 82%
Population Normal (%) [2]: 92%
Population Pyknosed Nuclei (%) [2]: 16%
Population Tubulin-Different-Phenotype (%) [2]: 13%
Total Cell Count [2]: 803
Population Apoptotic (%) [3]: 17%
Population Fragmented Nuclei (%) [3]: 17%
Population Healthy Nuclei (%) [3]: 49%
Population Hoechst High Intensity Objects (%) [3]: 12%
Population Membrane Permeable-Phenotype (%) [3]: 3%
Population Mitochondria Different-Phenotype (%) [3]: 8%
Population Mitotic Cells (%) [3]: 82%
Population Normal (%) [3]: 87%
Population Pyknosed Nuclei (%) [3]: 32%
Population Tubulin-Different-Phenotype (%) [3]: 6%
Total Cell Count [3]: 507
Population Apoptotic (%) [4]: 11%
Population Fragmented Nuclei (%) [4]: 8%
Population Healthy Nuclei (%) [4]: 86%
Population Hoechst High Intensity Objects (%) [4]: 3%
Population Membrane Permeable-Phenotype (%) [4]: 1%
Population Mitochondria Different-Phenotype (%) [4]: 11%
Population Mitotic Cells (%) [4]: 88%
Population Normal (%) [4]: 96%
Population Pyknosed Nuclei (%) [4]: 4%
Population Tubulin-Different-Phenotype (%) [4]: 10%
Total Cell Count [4]: 1692
Population Apoptotic (%) [5]: 24%
Population Fragmented Nuclei (%) [5]: 16%
Population Healthy Nuclei (%) [5]: 53%
Population Hoechst High Intensity Objects (%) [5]: 17%
Population Membrane Permeable-Phenotype (%) [5]: 3%
Population Mitochondria Different-Phenotype (%) [5]: 15%
Population Mitotic Cells (%) [5]: 75%
Population Normal (%) [5]: 82%
Population Pyknosed Nuclei (%) [5]: 30%
Population Tubulin-Different-Phenotype (%) [5]: 18%
Total Cell Count [5]: 507
Population Apoptotic (%) [6]: 20%
Population Fragmented Nuclei (%) [6]: 4%
Population Healthy Nuclei (%) [6]: 84%
Population Hoechst High Intensity Objects (%) [6]: 10%
Population Membrane Permeable-Phenotype (%) [6]: 1%
Population Mitochondria Different-Phenotype (%) [6]: 20%
Population Mitotic Cells (%) [6]: 79%
Population Normal (%) [6]: 89%
Population Pyknosed Nuclei (%) [6]: 11%
Population Tubulin-Different-Phenotype (%) [6]: 39%
Total Cell Count [6]: 810
Population Apoptotic (%) [7]: 27%
Population Fragmented Nuclei (%) [7]: 13%
Population Healthy Nuclei (%) [7]: 66%
Population Hoechst High Intensity Objects (%) [7]: 8%
Population Membrane Permeable-Phenotype (%) [7]: 12%
Population Mitochondria Different-Phenotype (%) [7]: 5%
Population Mitotic Cells (%) [7]: 72%
Population Normal (%) [7]: 91%
Population Pyknosed Nuclei (%) [7]: 19%
Population Tubulin-Different-Phenotype (%) [7]: 11%
Total Cell Count [7]: 535
Population Apoptotic (%) [8]: 3%
Population Fragmented Nuclei (%) [8]: 24%
Population Healthy Nuclei (%) [8]: 73%
Population Hoechst High Intensity Objects (%) [8]: 4%
Population Membrane Permeable-Phenotype (%) [8]: 7%
Population Mitochondria Different-Phenotype (%) [8]: 2%
Population Mitotic Cells (%) [8]: 96%
Population Normal (%) [8]: 95%
Population Pyknosed Nuclei (%) [8]: 1%
Population Tubulin-Different-Phenotype (%) [8]: 12%
Total Cell Count [8]: 2851

Cc1nc(Nc2n[nH]c3c2CN(C(=O)N[C@H](CN(C)C)c2ccccc2)C3(C)C)c2sccc2n1 [PF-03758309]
Population Apoptotic (%) [1]: 22%
Population Fragmented Nuclei (%) [1]: 12%
Population Healthy Nuclei (%) [1]: 65%
Population Hoechst High Intensity Objects (%) [1]: 12%
Population Membrane Permeable-Phenotype (%) [1]: 2%
Population Mitochondria Different-Phenotype (%) [1]: 5%
Population Mitotic Cells (%) [1]: 77%
Population Normal (%) [1]: 87%
Population Pyknosed Nuclei (%) [1]: 22%
Population Tubulin-Different-Phenotype (%) [1]: 3%
Total Cell Count [1]: 616
Population Apoptotic (%) [2]: 8%
Population Fragmented Nuclei (%) [2]: 5%
Population Healthy Nuclei (%) [2]: 87%
Population Hoechst High Intensity Objects (%) [2]: 3%
Population Membrane Permeable-Phenotype (%) [2]: 0%
Population Mitochondria Different-Phenotype (%) [2]: 14%
Population Mitotic Cells (%) [2]: 91%
Population Normal (%) [2]: 96%
Population Pyknosed Nuclei (%) [2]: 6%
Population Tubulin-Different-Phenotype (%) [2]: 6%
Total Cell Count [2]: 1340
Population Apoptotic (%) [3]: 27%
Population Fragmented Nuclei (%) [3]: 16%
Population Healthy Nuclei (%) [3]: 49%
Population Hoechst High Intensity Objects (%) [3]: 17%
Population Membrane Permeable-Phenotype (%) [3]: 12%
Population Mitochondria Different-Phenotype (%) [3]: 21%
Population Mitotic Cells (%) [3]: 72%
Population Normal (%) [3]: 82%
Population Pyknosed Nuclei (%) [3]: 33%
Population Tubulin-Different-Phenotype (%) [3]: 45%
Total Cell Count [3]: 604
Population Apoptotic (%) [4]: 24%
Population Fragmented Nuclei (%) [4]: 3%
Population Healthy Nuclei (%) [4]: 79%
Population Hoechst High Intensity Objects (%) [4]: 6%
Population Membrane Permeable-Phenotype (%) [4]: 10%
Population Mitochondria Different-Phenotype (%) [4]: 46%
Population Mitotic Cells (%) [4]: 75%
Population Normal (%) [4]: 93%
Population Pyknosed Nuclei (%) [4]: 16%
Population Tubulin-Different-Phenotype (%) [4]: 87%
Total Cell Count [4]: 1040
Population Apoptotic (%) [5]: 23%
Population Fragmented Nuclei (%) [5]: 9%
Population Healthy Nuclei (%) [5]: 76%
Population Hoechst High Intensity Objects (%) [5]: 9%
Population Membrane Permeable-Phenotype (%) [5]: 3%
Population Mitochondria Different-Phenotype (%) [5]: 4%
Population Mitotic Cells (%) [5]: 76%
Population Normal (%) [5]: 90%
Population Pyknosed Nuclei (%) [5]: 13%
Population Tubulin-Different-Phenotype (%) [5]: 6%
Total Cell Count [5]: 623
Population Apoptotic (%) [6]: 4%
Population Fragmented Nuclei (%) [6]: 8%
Population Healthy Nuclei (%) [6]: 84%
Population Hoechst High Intensity Objects (%) [6]: 3%
Population Membrane Permeable-Phenotype (%) [6]: 4%
Population Mitochondria Different-Phenotype (%) [6]: 11%
Population Mitotic Cells (%) [6]: 95%
Population Normal (%) [6]: 96%
Population Pyknosed Nuclei (%) [6]: 6%
Population Tubulin-Different-Phenotype (%) [6]: 21%
Total Cell Count [6]: 1640
Population Apoptotic (%) [7]: 27%
Population Fragmented Nuclei (%) [7]: 15%
Population Healthy Nuclei (%) [7]: 52%
Population Hoechst High Intensity Objects (%) [7]: 14%
Population Mitochondria Different-Phenotype (%) [7]: 24%
Population Mitotic Cells (%) [7]: 72%
Population Normal (%) [7]: 85%
Population Pyknosed Nuclei (%) [7]: 31%
Population Tubulin-Different-Phenotype (%) [7]: 47%
Total Cell Count [7]: 627
Population Apoptotic (%) [8]: 14%
Population Fragmented Nuclei (%) [8]: 4%
Population Healthy Nuclei (%) [8]: 81%
Population Hoechst High Intensity Objects (%) [8]: 7%
Population Membrane Permeable-Phenotype (%) [8]: 8%
Population Mitochondria Different-Phenotype (%) [8]: 47%
Population Mitotic Cells (%) [8]: 85%
Population Normal (%) [8]: 92%
Population Pyknosed Nuclei (%) [8]: 14%
Population Tubulin-Different-Phenotype (%) [8]: 89%
Total Cell Count [8]: 1130

Reference: ChEMBL document CHEMBL4689842, “EUbOPEN Chemogenomics Library wave 1” (2021)
